Experiment [1] deals with T1, CYP199A4 (Rhodopseudomonas palustris, UniProt Q2IU02).
T1 sequence (Q2IU02 1-410): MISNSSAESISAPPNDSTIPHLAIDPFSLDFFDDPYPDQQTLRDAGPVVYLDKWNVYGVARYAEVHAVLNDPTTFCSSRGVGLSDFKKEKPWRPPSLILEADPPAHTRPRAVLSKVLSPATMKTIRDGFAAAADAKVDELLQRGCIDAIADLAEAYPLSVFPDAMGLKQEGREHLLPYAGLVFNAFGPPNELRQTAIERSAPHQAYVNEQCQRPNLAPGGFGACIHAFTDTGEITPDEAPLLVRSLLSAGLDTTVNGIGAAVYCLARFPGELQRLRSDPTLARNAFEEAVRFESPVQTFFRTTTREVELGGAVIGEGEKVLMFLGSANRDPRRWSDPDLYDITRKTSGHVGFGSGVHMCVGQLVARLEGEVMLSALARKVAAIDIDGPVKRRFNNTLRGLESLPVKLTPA
Kind of experiment: Dissociation constant determination by UV-vis binding titration. A digest of the protocol:
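UV-vis titration at 30 °C: enzyme diluted to 0.5–2.0 μM in 50 mM Tris, pH 7.4. Substrate was added from 1, 10 or 100 mM stocks in ethanol or DMSO. Soret peak-to-trough absorbance difference was recorded over 700–250 nm. Kd came from fitting ΔA against total substrate concentration to the tight-binding quadratic equation.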

For experiment [2], the target named is T1, CYP199A4. Description: Spin state determination by UV-vis spectroscopy. In kind it is binding. Conditions: WT CYP199A4, 50 mM Tris, pH 7.4.
In experiment [3] the target is T1, CYP199A4. Kind of experiment: In vitro NADH turnover assay and metabolite analysis. The format is biochemical. As to conditions: for PFR (product formation rate): WT CYP199A4 0.5 μM, 50 mM Tris, pH 7.4.
For experiment [4], the target named is T1, CYP199A4. Conditions: WT CYP199A4, cited from earlier work.
For experiment [5], the target named is T1, CYP199A4. As to conditions: WT CYP199A4; cited from earlier work.
For experiment [6], the target named is T1, CYP199A4. As to conditions: WT CYP199A4, cited from earlier work. The source holds these as a separate data set.
Experiment [7] relates to F182L mutant of CYP199A4. Description: Spin state determination by UV-vis spectroscopy, F182L variant. In kind it is binding, Rhodopseudomonas palustris. In a few lines: (§1)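 Mutant was produced and purified as for WT. UV-vis spectra of the substrate-treated enzyme were recorded at 30 °C. The percentage low-to-high-spin shift of the ferric heme was estimated to about ±5%.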

Experiment [8] concerns F298V mutant of CYP199A4. Description: In vitro NADH turnover assay and metabolite analysis, F298V mutant. The format is biochemical, Rhodopseudomonas palustris. A digest of the protocol: (§2)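 Mutant was expressed and purified as for WT, with glycerol removed by gel filtration. NADH was added to ~320 μM, then substrate at 1 mM final. NADH oxidation was followed at A340 (ε 6.22 mM⁻¹cm⁻¹). Values are mean ± S.D., n ≥ 3.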

Experiment [9] relates to F298V mutant of CYP199A4. Kind of experiment: Spin state determination by UV-vis spectroscopy, F298V mutant. The format is binding, Rhodopseudomonas palustris. A digest of the protocol:
as §1

Experiment [10] relates to F182L mutant of CYP199A4. Kind of experiment: In vitro NADH turnover assay and metabolite analysis, F182L mutant. In kind it is biochemical, Rhodopseudomonas palustris. In a few lines: as §2

The term Kd denotes a measure of binding affinity in units of concentration.

Like-named read-outs stand apart in the source and are kept apart here. A value given as a limit tells only on which side of the number the result lay.

Consider `COc1cccc(-c2ccc(C(=O)O)cc2)c1` [4‐(3′‐methoxyphenyl)BA, 4‐(3′‐methoxyphenyl)benzoic acid], for which binding in experiment [1] was characterised by a dissociation constant (Kd) of 600 ± 100 nM. Also, the “HS [%] (shift from low-spin to high-spin ferric heme)” value in [2] and in [2] (listed as 4‐(3′‐Methoxyphenyl)benzoic acid) was at least 95% in each case.

In experiment [1], `COc1ccc(-c2ccc(C(=O)O)cc2)cc1` [4‐(4′‐methoxyphenyl)BA, 4‐(4′‐methoxyphenyl)benzoic acid] returned a Kd of 100000 ± 10000 nM. For the same molecule, the “Coupling (percentage of NADH utilised for formation of oxidation products)” value in experiment [3] (WT CYP199A4) is on record as at most 1%. The “HS [%] (shift from low-spin to high-spin ferric heme)” value in experiment [2] is listed as around 10%.

The molecule `O=C(O)c1ccc(C(=O)c2ccccc2)cc1` [4‐benzoylBA, 4‐benzoylbenzoic acid] displayed a Kd in [1] of 2300 ± 400 nM. Further, the “HS [%] (shift from low-spin to high-spin ferric heme)” value was “type II^[c]” in experiment [2] and “type II” in [2] (listed as 4‐benzoylbenzoic acid).

The molecule `O=C(O)c1ccc(Cc2ccccc2)cc1` [4‐benzylBA, 4‐benzylbenzoic acid] yielded a Kd in experiment [1] of 5200 ± 250 nM. Moreover, the “Coupling (percentage of NADH utilised for formation of oxidation products)” value in experiment [3] (WT CYP199A4) is 95±11%. The “PFR (product formation rate)” value in [3] turned out to be 522 ± 61 min⁻¹; in experiment [3] (listed as 4‐Benzylbenzoic acid), 522 min⁻¹. The “HS [%] (shift from low-spin to high-spin ferric heme)” value in [2] is 90%.

Take `O=C(O)c1ccc(C2CCCCC2)cc1` [4‐cyclohexylBA, 4‐cyclohexylbenzoic acid]: the “HS [%]” value in [4] was at least 95%. Also, in experiment [5], the Kd was 450 ± 50 nM. Further, the Coupling in experiment [6] is on record as 33±2%. Also, the NADH oxidation rate in experiment [6] was 169 ± 11 min⁻¹; in experiment [8] (F298V mutant), 162 ± 55 min⁻¹. In [6], the “PFR (product formation rate)” value is 52 ± 6 min⁻¹. Further, the High-spin species in experiment [7] is recorded as 90%; in [9], at least 85%. Also, the figures for the “Product selectivity: 4-(1-hydroxycyclohexyl)benzoic acid (benzylic hydroxylation)” value in experiment [3] (WT CYP199A4) and in experiment [8] (F298V variant) were 24% and 34%, respectively. The Coupling efficiency in experiment [8] (F298V mutant) is 31±9%.

For `COc1ccc(C(=O)O)cc1` [4‐methoxyBA, 4‐methoxybenzoic acid], the “HS [%]” value in experiment [4] (ref 8c) is reported as at least 95%. Besides, in [6] (ref 8c), the Coupling is on record as 91±10%, the NADH oxidation rate is 1340 ± 30 min⁻¹ and the “PFR (product formation rate)” value is 1220 ± 120 min⁻¹.

`O=C(O)c1ccc(-c2ccccc2)cc1` [4‐phenylBA, 4‐phenylbenzoic acid]: the “HS [%]” value in [4] is listed as 90%. Moreover, the Kd in [5] was 1700 ± 100 nM. In addition, the results for the NADH oxidation rate in experiment [6], in experiment [10] and in [8] (F298V mutant) were 902 ± 34 min⁻¹, 75 ± 0.3 min⁻¹ and 1030 ± 90 min⁻¹, respectively. Moreover, the High-spin species in [7] is around 10%; in experiment [9], at least 85%. The Coupling efficiency in experiment [10] amounted to 30%. Further, the “Proportion of 4-(3′-hydroxyphenyl)benzoic acid among metabolites” value in [10] (RT 16.2 min) came out at 9%. Further, the “Oxidation by the F298V mutant (in words)” value in experiment [8] (F298V mutant) is “unable to oxidise”.

Regarding `CC(C)(C)c1ccc(C(=O)O)cc1` [4‐tert‐butylBA, 4‐tert‐butylbenzoic acid], in [4], the “HS [%]” value is listed as at least 95%. Moreover, the dissociation constant Kd in experiment [5] is 39000 ± 2000 nM. In [6], the Coupling is reported as 100±13%, the NADH oxidation rate is 227 ± 4 min⁻¹ and the “PFR (product formation rate)” value is 227 ± 32 min⁻¹.
